For series [1], the system named is NF-κB reporter gene activation (other pathways). The series is described as follows: NF-κB reporter gene activation by agonists of other NF-κB activation pathways. The series is classed as cell-based.
Series [2] can be described thus: Metabolic stability in mouse hepatic microsomes. The series is classed as in vitro ADME. Particulars: 1 h.
Another series concerns the target JAK2 (Homo sapiens, UniProt O60674). Nature of the series: KINOMEscan. It is filed as binding. Particulars: 10 μM.
Series [3] has as its system IL-8 production in HEK293 cells. Nature of the series: IL-8 production induced by PKC activators in HEK293 cells. Particulars: Homo sapiens, HEK293, read-out: IC50, IL-8 production. It is filed as cell-based.
Series [4] has as its system 92 targets (cloned human or rodent receptors, ion channels, and transporters). Nature of the series: NIMH-PDSP receptor, ion channel and transporter panel. Particulars: of 92 targets screened, 10 μM. The series is classed as binding.
Series [5] in a line: Metabolic stability in human hepatic microsomes. Particulars: 1 h. The series is classed as in vitro ADME.
Another series concerns PKC-β. Particulars: concentrations up to 8 μM; cited from earlier work.
The test system of series [6] is IL-2 production by Jurkat T-cells. Nature of the series: IL-2 production by Jurkat T-cells. It is filed as cell-based. Particulars: Homo sapiens, read-out: IC50, production of IL-2. In outline:
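Jurkat T cells were stimulated either with CD3/CD28 or with PMA/ionomycin in the presence of test compound. IL-2 production was measured and an IC50 derived.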

A further series concerns PKC-θ. Particulars: concentrations up to 8 μM; cited from earlier work.
The test system of the next series is 353 protein kinases. The series is described as follows: KINOMEscan broad kinome screen. The series is classed as binding. Particulars: of 353 protein kinases surveyed, 10 μM.
Series [7] in a line: Plasma stability, human plasma. The series is classed as in vitro ADME. Particulars: human plasma/PBS; compound at 40 μM, 3 h.
A further series relates to IKK-β. Particulars: concentrations up to 8 μM; cited from earlier work.
In another series the target is T1, TLK1 (Homo sapiens, UniProt Q9UKI8).
T1 sequence (Q9UKI8 1-766): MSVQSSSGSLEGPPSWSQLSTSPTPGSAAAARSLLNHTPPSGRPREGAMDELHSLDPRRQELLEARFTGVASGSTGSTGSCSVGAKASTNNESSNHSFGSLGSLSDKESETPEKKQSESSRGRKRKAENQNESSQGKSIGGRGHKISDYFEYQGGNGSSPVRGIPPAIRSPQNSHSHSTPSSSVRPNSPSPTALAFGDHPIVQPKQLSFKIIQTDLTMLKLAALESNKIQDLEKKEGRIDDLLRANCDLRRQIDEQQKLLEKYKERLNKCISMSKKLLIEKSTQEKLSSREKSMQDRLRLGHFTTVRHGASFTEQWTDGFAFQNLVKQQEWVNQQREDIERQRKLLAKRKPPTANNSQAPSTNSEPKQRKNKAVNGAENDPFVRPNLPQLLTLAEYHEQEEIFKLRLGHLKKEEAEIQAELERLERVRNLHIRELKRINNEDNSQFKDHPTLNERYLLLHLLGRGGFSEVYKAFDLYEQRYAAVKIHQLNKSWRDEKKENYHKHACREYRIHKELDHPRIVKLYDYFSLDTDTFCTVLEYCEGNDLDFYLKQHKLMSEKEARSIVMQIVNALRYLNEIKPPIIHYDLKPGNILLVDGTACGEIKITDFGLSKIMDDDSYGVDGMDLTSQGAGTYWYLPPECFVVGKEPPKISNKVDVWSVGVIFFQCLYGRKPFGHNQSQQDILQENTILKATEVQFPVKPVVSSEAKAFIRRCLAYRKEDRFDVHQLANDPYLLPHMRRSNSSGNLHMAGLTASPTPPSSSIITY
The series is described as follows: KINOMEscan. Particulars: 10 μM. It is filed as binding.

Series [8] is described as follows: Plasma stability, mouse plasma. It is filed as in vitro ADME. Particulars: mouse plasma/PBS; compound at 40 μM, 3 h.
The subject of series [9] is NF-κB activation induced by TNF-α. Nature of the series: NF-κB activation through TNF-α stimulation. It is filed as cell-based.
The subject of the next series is murine B-lymphocytes. The series is described as follows: Anti-IgM-stimulated proliferation of murine B-lymphocytes. Particulars: Mus musculus, read-out: IC50, proliferation of B-lymphocytes. It is filed as cell-based.
Series [10] can be described thus: In vivo dose-exposure profiling, single ip dose in male mice. Particulars: 50 mg/kg ip, t = 3 h.
The next series concerns Raf. Nature of the series: KINOMEscan. It is filed as binding. Particulars: 10 μM.
A short description of series [11]: Plasma protein binding, human plasma. It is filed as in vitro ADME.
Series [12] in a line: Plasma protein binding, mouse plasma. It is filed as in vitro ADME.
Series [13] has as its system NF-κB activation (HEK293-NF-κB-Luc cells, PMA/ionomycin). It is filed as cell-based, human. Particulars: HEK293 NF-κB-luciferase reporter; for fold drop in activity relative to 1a: versus 1a. (In general: Reporter assays use an easily measured gene product as a stand-in for the process of interest.)

Sequence of JAK2 (O60674 whole entry): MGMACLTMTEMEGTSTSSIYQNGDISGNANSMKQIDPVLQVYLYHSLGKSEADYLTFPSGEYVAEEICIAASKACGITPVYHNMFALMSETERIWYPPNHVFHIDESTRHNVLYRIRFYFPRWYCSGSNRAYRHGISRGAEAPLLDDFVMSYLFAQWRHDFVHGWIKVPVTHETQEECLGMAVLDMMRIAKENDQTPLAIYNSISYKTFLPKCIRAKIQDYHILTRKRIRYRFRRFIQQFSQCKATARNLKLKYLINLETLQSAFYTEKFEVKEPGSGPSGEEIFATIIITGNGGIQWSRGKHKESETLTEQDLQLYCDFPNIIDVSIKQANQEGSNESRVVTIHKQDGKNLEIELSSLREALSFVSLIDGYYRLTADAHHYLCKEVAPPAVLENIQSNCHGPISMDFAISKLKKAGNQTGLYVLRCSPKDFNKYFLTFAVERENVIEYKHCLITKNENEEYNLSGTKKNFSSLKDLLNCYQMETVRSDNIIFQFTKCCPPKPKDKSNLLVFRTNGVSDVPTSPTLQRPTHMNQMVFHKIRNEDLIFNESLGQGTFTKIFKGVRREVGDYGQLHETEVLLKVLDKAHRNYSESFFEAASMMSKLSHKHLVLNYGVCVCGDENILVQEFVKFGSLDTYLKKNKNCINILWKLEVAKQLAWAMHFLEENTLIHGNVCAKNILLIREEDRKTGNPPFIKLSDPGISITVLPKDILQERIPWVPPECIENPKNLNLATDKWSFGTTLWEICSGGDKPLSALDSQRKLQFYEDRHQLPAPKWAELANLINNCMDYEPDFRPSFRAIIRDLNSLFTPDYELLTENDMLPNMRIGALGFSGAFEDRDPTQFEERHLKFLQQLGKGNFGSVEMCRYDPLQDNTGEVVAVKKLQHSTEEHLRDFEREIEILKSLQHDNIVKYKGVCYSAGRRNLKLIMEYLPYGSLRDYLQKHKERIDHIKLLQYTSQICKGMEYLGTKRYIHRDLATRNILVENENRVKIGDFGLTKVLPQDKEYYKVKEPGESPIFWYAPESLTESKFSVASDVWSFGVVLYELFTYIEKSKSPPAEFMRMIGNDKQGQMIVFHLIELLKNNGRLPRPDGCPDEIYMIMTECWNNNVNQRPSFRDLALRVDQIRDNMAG

Consider `Cc1cc2nc(NCCCO)n(CC(=O)c3cc(C(C)(C)C)c(O)c(C(C)(C)C)c3)c2cc1C` [Compound 1a, 1-(3,5-di-tert-butyl-4-hydroxyphenyl)-2-(2-((3-hydroxypropyl)amino)-5,6-dimethyl-1H-benzo[d]imidazol-1-yl)ethanone], for which, in series [1], the “inhibition of NF-κB reporter gene activation by agonists of the other NF-κB activation pathways” value is “failing to inhibit”. Also, the “microsome stability (% remaining) mouse 1 μM” value in series [2] (1 μM) worked out at 0.5 % remaining. Moreover, the “microsome stability (% remaining) mouse 10 μM” value in series [2] (10 μM) was found to be 19 % remaining. Also, the “% inhibition of JAK2” value on JAK2 came out at 53 % inhibition. Further, the results for the IC50 (in series [3]; in series [6]; in the series on murine B-lymphocytes) were < 100 nM, < 5000 nM and ~2000 nM, respectively. Moreover, the “number of targets with greater than 50% inhibition” value in [4] is recorded as “eight”. The “microsome stability (% remaining) human 1 μM” value in [5] (1 μM) was 26 % remaining. In addition, in series [5] (10 μM), the “microsome stability (% remaining) human 10 μM” value is on record as 55 % remaining. Also, the “suppression of PKC-β” value with PKC-β is recorded as “failed to suppress”. Moreover, the “suppression of PKC-θ” value with PKC-θ is on record as “failed to suppress”. Moreover, in the series on 353 protein kinases, the “number of kinases inhibited by more than 50%” value was “three”. In addition, the “plasma stability (% remaining) human” value in series [7] was 100/100 % remaining. Moreover, the “suppression of IKK-β” value with IKK-β is “failed to suppress”. For the same molecule, on TLK1, the “% inhibition of TLK1” value is given as 70 % inhibition. In addition, the “plasma stability (% remaining) mouse” value in series [8] was 100/100 % remaining. Also, the “inhibition of NF-κB activation through TNF-α stimulation” value in series [9] is recorded as “did not inhibit”. The “observed tolerability of the cohort” value in series [10] is recorded as “clear signs of morbidity”. In addition, the “% inhibition of Raf” value with Raf worked out at 57 % inhibition. In series [11] (1 μM), the “plasma protein binding (% bound) human 1 μM” value amounted to 99.9 % bound. The “plasma protein binding (% bound) human 10 μM” value in [11] (10 μM) was determined as 99.8 % bound. Further, in series [12] (1 μM), the “plasma protein binding (% bound) mouse 1 μM” value was 99.8 % bound. For the same molecule, the “plasma protein binding (% bound) mouse 10 μM” value in series [12] (10 μM) is listed as 99.9 % bound.
In the case of `CC(C)(C)c1cc(C(=O)Cn2c(NCCCO)nc3cc(Br)ccc32)cc(C(C)(C)C)c1O` [Compound 1b], the “fold drop in activity relative to 1a” value in series [13] is on record as 40−80 fold.
Still for that read-out and setting: the result for `CC(C)(C)c1cc(C(=O)Cn2c(NCCCO)nc3cc([N+](=O)[O-])ccc32)cc(C(C)(C)C)c1O` [Compound 1e] reads 20 fold.
As for `Cc1cc2nc(N3CCC(O)CC3)n(CC(=O)c3cc(C(C)(C)C)c(O)c(C(C)(C)C)c3)c2cc1C` [Compound 1k], in series [13], the “NF-κB inhibitory activity (in words)” value was “abolish activity”.
The same measure, in the same setting: to `Cc1cc2nc(NCCCO)n(CC(=O)c3cc(C(C)(C)C)cc(C(C)(C)C)c3)c2cc1C` [Compound 1l] belongs “retained complete activity”.
Still for that read-out and setting: the result for `Cc1cc2nc(NCCCO)n(CC(=O)c3cccc(C(C)(C)C)c3)c2cc1C` [Compound 1m] reads “completely inactive”; that for `Cc1cc2nc(NCCCO)n(CC(=O)c3cccc(OC(C)(C)C)c3)c2cc1C` [Compound 1n], “completely inactive”.
For the molecule `Cc1cc2nc(NCCCN=[N+]=[N-])n(CC(=O)c3cc(C(C)(C)C)c(O)c(C(C)(C)C)c3)c2cc1C` [Compound 1o], the “fold drop in activity relative to 1a” value in series [13] is recorded as ≤ 6 fold.
Still for that read-out and setting: the result for `C#CCCCCC(=O)OCCCNc1nc2cc(C)c(C)cc2n1CC(=O)c1cc(C(C)(C)C)c(O)c(C(C)(C)C)c1` [Compound 1p] reads ≤ 6 fold.
As to `Cc1c(C(C)(C)C)cc(O)cc1C(C)(C)C` [Compound 9, 3,5-Di-t-butyl-4-methylphenol, reference compound], in [13], the “NF-κB inhibitory activity (in words)” value was “inactive”.
Regarding `Cc1cc(Cc2cc(C)cc(C(C)(C)C)c2O)c(O)c(C(C)(C)C)c1` [Compound 10, 6,6′-methylenebis-(2-tert-butyl-4-methylphenol), reference compound], the “NF-κB inhibitory activity (in words)” value in series [13] was “inactive”.
`CC(C)(C)c1cc(C(=O)Cn2c(NCCCO)nc3ccc(Br)cc32)cc(C(C)(C)C)c1O` [Compound 17b]: the “fold drop in activity relative to 1a” value in series [13] is recorded as 40−80 fold.
Regarding `CC(C)(C)c1cc(C(=O)Cn2c(NCCCO)nc3ccc([N+](=O)[O-])cc32)cc(C(C)(C)C)c1O` [Compound 17e], the “NF-κB inhibitory activity (in words)” value in series [13] is “inactive”.
Take `Cc1cc2ncn(CC(=O)c3cc(C(C)(C)C)c(O)c(C(C)(C)C)c3)c2cc1C` [Compound 18]: in [13], the “NF-κB inhibitory activity (in words)” value was “significant loss of activity”.
`Cc1cc2[nH]c(=O)n(CC(=O)c3cc(C(C)(C)C)c(O)c(C(C)(C)C)c3)c2cc1C` [Compound 19]: the “NF-κB inhibitory activity (in words)” value in series [13] is reported as “essentially equipotent to 1a”.
As to `CN[C@@H]1C[C@H]2O[C@@](C)([C@@H]1OC)n1c3ccccc3c3c4c(c5c6ccccc6n2c5c31)C(=O)NC4` [staurosporine, reference compound], in the series with PKC-θ, the “suppression of PKC-θ” value is given as “potent inhibition”. Moreover, the “suppression of IKK-β” value in the series with IKK-β was “potent inhibition”.
